ChEMBL document CHEMBL1773041, “Lehualides E-K, cytotoxic metabolites from the Tongan marine sponge Plakortis sp” (J Nat Prod, 2011)
Activity calls are given as the source filed them. The calls are words filed in the database; no cut-off is given here.

Columns and labels:
[1] = tested on: HL-60; assay: Cytotoxicity against human HL60 cells assessed as growth inhibition after 2 days by MTT assay; format: functional, cell-based; settings: HL-60, 48 h
[2] = tested on: Saccharomyces cerevisiae; assay: Antimicrobial activity against Saccharomyces cerevisiae YCG198 harboring Saccharomyces cerevisiae Y8205 MATalpha PDR1delta::NAT PDR3 delta::URA3 assessed as growth inhibition at 100 uM after 18 hrs; format: functional; settings: YCG198, 18 h, read-out: GI
How it was run: (§1)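 Stationary-phase yeast grown in synthetic complete medium, diluted to 5 × 10^5 cells/mL, then exposed 18 h at 30 °C to seven-point half-log dilutions from DMSO stocks (final 100 to 0.01 μM; one extended series topped at 300 μM). DMSO (1% or 3%) served as control. Growth was read as OD590, and residual growth = OD/OD_DMSO × 100. Mean ± standard error of two independent experiments in triplicate; IC50 from curve fit.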

[3] = tested on: Saccharomyces cerevisiae; assay: Antimicrobial activity against Saccharomyces cerevisiae YCG198 harboring Saccharomyces cerevisiae Y8205 MATalpha PDR1delta::NAT PDR3 delta::URA3 assessed as growth inhibition after 18 hrs; format: functional, organism-based; settings: YCG198, 18 h; how it was run: as §1
[4] = tested on: Saccharomyces cerevisiae; assay: Antimicrobial activity against wild type Saccharomyces cerevisiae YCG117 harboring Saccharomyces cerevisiae Y8205 MATalpha ura3delta0::NAT assessed as growth inhibition at 0.01 to 100 uM after 18 hrs; format: functional, organism-based; how it was run: as §1
[5] = tested on: Saccharomyces cerevisiae; assay: Antimicrobial activity against Saccharomyces cerevisiae YCG198 harboring Saccharomyces cerevisiae Y8205 MATalpha PDR1delta::NAT PDR3 delta::URA3 assessed as growth inhibition at 0.01 to 100 uM after 18 hrs; format: functional, organism-based; how it was run: as §1

Row | SMILES | IC50 [1] [µM] | inhibition of growth at 100 µM [2] [%] | IC50 [3] [µM] | growth inhibition (GI) [4] | growth inhibition (GI) [5]
1 | COc1c(O)c(C)c(C/C=C(\C)CCCCCCc2ccccc2)oc1=O [LEHUALIDE F] | 6.2 | 60 | 44 | – | –
2 | COc1c(O)c(C)c(C/C=C(\C)CCCCCCCCc2ccccc2)oc1=O [LEHUALIDE G] | 5.4 | 68 | – | inactive | –
3 | COc1c(C)c(CCCCCCCCCCSC(C)=O)oc(=O)c1OC [LEHUALIDE H] | 14.6 | – | – | inactive | inactive
4 | COc1c(C)c(CCCCCCCCCCSC)oc(=O)c1OC [LEHUALIDE I] | 10.8 | 67 | – | inactive | –
